In BindingDB's records for doi:10.1021/jm960153q (Rhône-Poulenc Rorer, 1996):

Tests used:
[1] = Concentration at which one-half of the maximum Low density lipoprotein receptor is upregulated in HepG2 cells
[2] = molecular target: Low-density lipoprotein receptor (Homo sapiens, UniProt P01130); assay: Concentration at which one-half the maximum Low density lipoprotein receptor up-regulation is observed in HepG2 cells
Procedure, shortened: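 HepG2 cells in 96-well plates at 10 000 cells/well, grown 3 days to 80% confluence. Compounds added in DMEM with 1% BSA for 24 h at several concentrations. Formaldehyde-fixed cells probed with MAC-C7 (0.5 µg/mL, 60 min, 4 °C), then alkaline phosphatase-linked anti-mouse IgG, then fluorogenic substrate. EC50 is the concentration giving half-maximal upregulation, determined only when upregulation at 3 µM exceeded 40%. Five replicates.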

Low-density lipoprotein receptor, sequence (P01130 whole entry): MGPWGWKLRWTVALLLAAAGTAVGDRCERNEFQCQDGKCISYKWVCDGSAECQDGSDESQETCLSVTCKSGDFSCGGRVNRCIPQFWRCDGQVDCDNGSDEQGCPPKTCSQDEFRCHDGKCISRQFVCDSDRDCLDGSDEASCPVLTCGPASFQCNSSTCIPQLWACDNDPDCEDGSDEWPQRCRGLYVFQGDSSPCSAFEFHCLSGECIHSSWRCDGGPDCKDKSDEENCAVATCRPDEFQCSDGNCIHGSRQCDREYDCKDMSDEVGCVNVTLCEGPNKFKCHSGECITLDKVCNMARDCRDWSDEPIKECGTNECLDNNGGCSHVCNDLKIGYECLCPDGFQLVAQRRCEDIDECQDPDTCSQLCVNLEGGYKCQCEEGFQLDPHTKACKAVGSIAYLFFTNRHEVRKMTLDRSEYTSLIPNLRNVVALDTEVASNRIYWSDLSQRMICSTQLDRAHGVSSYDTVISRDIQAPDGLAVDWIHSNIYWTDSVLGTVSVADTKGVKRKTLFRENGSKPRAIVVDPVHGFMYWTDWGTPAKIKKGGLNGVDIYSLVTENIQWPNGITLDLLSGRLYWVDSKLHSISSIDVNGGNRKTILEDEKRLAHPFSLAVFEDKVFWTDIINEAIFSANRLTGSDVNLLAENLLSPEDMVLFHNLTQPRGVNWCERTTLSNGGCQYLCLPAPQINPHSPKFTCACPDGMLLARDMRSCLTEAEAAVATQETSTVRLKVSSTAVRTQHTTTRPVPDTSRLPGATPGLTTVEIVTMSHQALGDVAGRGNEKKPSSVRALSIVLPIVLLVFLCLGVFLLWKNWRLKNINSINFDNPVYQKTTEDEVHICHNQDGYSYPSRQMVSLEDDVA

EC50 [1] [nM] | EC50 [2] [nM] | SMILES
2000 |  | Cc1ccc(C(=O)NCCC2CCCCC2)cc1NC(=O)c1ccc(O)cc1 [N-(2-Cyclohexyl-ethyl)-3-(4-hydroxy-benzoylamino)-4-methyl-benzamide]
7000 |  | Cc1ccc(NC(=O)CCC2CCCCC2)cc1C(=O)Nc1ccc(O)cc1 [5-(3-Cyclohexyl-propionylamino)-N-(4-hydroxy-phenyl)-2-methyl-benzamide]
7600 |  | Cc1ccc(NC(=O)CCC2CCCCC2)cc1NC(=O)c1ccc(CO)cc1 [N-[5-(3-Cyclohexyl-propionylamino)-2-methyl-phenyl]-4-hydroxymethyl-benzamide]
1000 |  | Cc1ccc(NC(=O)CCC2CCCCC2)cc1/C=C(\C#N)c1cccnc1 [N-[3-((Z)-2-Cyano-2-pyridin-3-yl-vinyl)-4-methyl-phenyl]-3-cyclohexyl-propionamide]
700 |  | Cc1ccc(NC(=O)CCC2CCCCC2)cc1-c1nc2ccc(O)cc2[nH]1 [3-Cyclohexyl-N-[3-(5-hydroxy-1H-benzoimidazol-2-yl)-4-methyl-phenyl]-propionamide]
3800 |  | Cc1ccc(NC(=O)CCC2CCCCC2)cc1NC(=O)c1ccc(N)cc1 [4-Amino-N-[5-(3-cyclohexyl-propionylamino)-2-methyl-phenyl]-benzamide]
700 |  | Cc1ccc(NC(=O)CCC2CCCCC2)cc1/C=C(\C#N)c1ccc2c(c1)OCO2 [N-[3-((Z)-2-Benzo[1,3]dioxol-5-yl-2-cyano-vinyl)-4-methyl-phenyl]-3-cyclohexyl-propionamide]
1300 |  | Cc1ccc(NC(=O)CCC2CCCCC2)cc1-c1nc2ccccc2[nH]1 [N-[3-(1H-Benzoimidazol-2-yl)-4-methyl-phenyl]-3-cyclohexyl-propionamide]
 | 2000 | Cc1ccc(C(=O)CCCC2CCCCC2)cc1NC(=O)c1cccnc1 [N-[5-(4-Cyclohexyl-butyryl)-2-methyl-phenyl]-nicotinamide]
1300 |  | Cc1ccc2nc(-c3cc(NC(=O)CCC4CCCCC4)ccc3C)[nH]c2c1 [3-Cyclohexyl-N-[4-methyl-3-(5-methyl-1H-benzoimidazol-2-yl)-phenyl]-propionamide]
2000 |  | Cc1ccc(NC(=O)CCC2CCCCC2)cc1NC(=O)c1cccc(O)c1 [N-[5-(3-Cyclohexyl-propionylamino)-2-methyl-phenyl]-3-hydroxy-benzamide]
1700 |  | Cc1ccc(NC(=O)CCC2CCCCC2)cc1NC(=O)c1ccc(O)cc1 [N-[5-(3-Cyclohexyl-propionylamino)-2-methyl-phenyl]-4-hydroxy-benzamide]
4000 |  | Cc1ccc(NC(=O)CCCC2CCCCC2)cc1NC(=O)c1ccc(O)cc1 [N-[5-(4-Cyclohexyl-butyrylamino)-2-methyl-phenyl]-4-hydroxy-benzamide]
1200 |  | Cc1ccc(NC(=O)CCC2CCCCC2)cc1NC(=O)c1cccnc1 [N-[5-(3-Cyclohexyl-propionylamino)-2-methyl-phenyl]-nicotinamide]
2500 |  | CC(=O)Oc1ccc(C(=O)Nc2cc(NC(=O)CCC3CCCCC3)ccc2C)cc1 [Acetic acid 4-[5-(3-cyclohexyl-propionylamino)-2-methyl-phenylcarbamoyl]-phenyl ester]
2000 |  | Cc1ccc(NC(=O)CCC2CCCCC2)cc1NC(=O)c1ccccc1 [N-[5-(3-Cyclohexyl-propionylamino)-2-methyl-phenyl]-benzamide]
